The values that follow come from ChEMBL document CHEMBL1138851, “Synthesis, antifungal activity, and structure-activity relationships of coruscanone A analogues” (J Med Chem, 2006).

SMILES strings stand for the structures. ≈ marks a conversion by molar mass, not a printed value.

Assay [1] deals with Candida albicans. As to the kind of experiment: Antifungal activity against Candida albicans ATCC 90028. It counts as functional, organism-based. The essentials: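 Broth microdilution; samples serially diluted in 20% DMSO/saline, duplicate wells. Inoculum 1.0 × 10⁴ CFU/ml in RPMI 1640/2% dextrose/0.03% glutamine/MOPS, pH 6.0. Incubated 37 °C, 18–24 h; OD630 read before and after incubation. IC50 from percent growth vs concentration; MIC as lowest concentration with no detectable growth; MFC as no growth on agar after plating 5 μl from clear wells.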

In assay [2] the test system is Candida albicans. As to the kind of experiment: Antifungal activity against fluconazole-resistant Candida albicans. It counts as functional, organism-based. An outline of the steps: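 Broth microdilution (NCCLS-based) against patient isolate #17 (last isolate during fluconazole therapy, azole-resistant); samples serially diluted in 20% DMSO/saline, tested in duplicate. Inoculum 1.0 × 10⁴ CFU/ml in RPMI 1640/2% dextrose/0.03% glutamine/MOPS pH 6.0; 37 °C, 18–24 h; OD630 read before and after. IC50 from % growth versus concentration; MIC = no detectable growth; MFC by subculture onto agar. Means of three independent experiments.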

Another assay has as its system Aspergillus fumigatus. As to the kind of experiment: Antifungal activity against Aspergillus fumigatus ATCC 90906. Format: functional, organism-based.
In assay [3] the test system is Candida albicans. As to the kind of experiment: Antifungal activity against fluconazole-susceptible Candida albicans. It counts as functional, organism-based. An outline of the steps:
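Broth microdilution; samples serially diluted in 20% DMSO/saline, duplicate wells. Incubated 37 °C, 18–24 h; OD630 read before and after incubation. IC50 from percent growth vs concentration; MIC as lowest concentration with no detectable growth; MFC as no growth on agar after plating 5 μl from clear wells.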

Another assay concerns Cryptococcus neoformans. The assay can be described thus: Antifungal activity against Cryptococcus neoformans ATCC 90113. Format: functional, organism-based. The essentials:
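Serial dilutions in 20% DMSO/saline, tested in duplicate. Inoculum 1.0 × 10⁵ CFU/ml in Sabouraud dextrose broth. Incubated 30 °C, 72 h; OD630 read before and after incubation. IC50 from percent growth vs concentration; MIC as lowest concentration with no detectable growth; MFC as no growth on agar after plating 5 μl from clear wells.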

The next assay has as its system Vero. As to the kind of experiment: Cytotoxicity against Vero cells by neutral red method. It counts as cell-based. As to conditions: Chlorocebus sabaeus. An outline of the steps: (§1)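 Neutral red assay on ATCC-sourced Vero (African green monkey kidney […]) and LLC-PK1 (pig kidney epithelial) cells. Top test concentration 10 μg/mL. Values are means of three independent experiments.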

In a further assay the test system is LLC-PK1. The assay can be described thus: Cytotoxicity against LLC-PK1 cells by neutral red method. As to conditions: Sus scrofa. It counts as cell-based. The essentials: as §1

For `CC1=CC(=O)/C(=C(O)/C=C/c2ccc(Cl)cc2)C1=O`, the concentration for half-maximal inhibition (IC50) (in general, the point on the concentration scale where inhibition reaches its midpoint) in the assay with Candida albicans [1] was 13 µg/mL (≈ 47.3 µM); with Candida albicans [2], 13 µg/mL (≈ 47.3 µM); with Aspergillus fumigatus it was over 20 µg/mL; in the assay with Candida albicans [3], 10 µg/mL (≈ 36.4 µM); in the assay on Cryptococcus neoformans, over 20 µg/mL; with Vero, over 10 µg/mL. Besides, the IC50 in the assay on LLC-PK1 was determined as 6 µg/mL (≈ 21.8 µM). Besides, the minimal fungicidal concentration (MFC) in the assay with Candida albicans [1], in the assay with Aspergillus fumigatus, against Candida albicans [3] and in the assay on Cryptococcus neoformans was over 20 µg/mL in each case. In addition, the minimum inhibitory concentration (MIC) in the assay with Candida albicans [1], in the assay with Aspergillus fumigatus, against Candida albicans [3] and against Cryptococcus neoformans was over 20 µg/mL in each case.

In the case of `C[C@@H]1[C@H](O)[C@@H](C)/C=C/C=C/C=C/C=C/C=C/C=C/C=C/[C@H](O[C@@H]2O[C@H](C)[C@@H](O)[C@H](N)[C@@H]2O)C[C@@H]2O[C@](O)(C[C@@H](O)C[C@@H](O)[C@H](O)CC[C@@H](O)C[C@@H](O)CC(=O)O[C@H]1C)C[C@H](O)[C@H]2C(=O)O` [AMPHOTERICIN B], the IC50 in the assay with Candida albicans [1] is 0.15 µg/mL (≈ 0.162 µM); in the assay with Candida albicans [2], 0.17 µg/mL (≈ 0.184 µM); in the assay with Aspergillus fumigatus, 0.73 µg/mL (≈ 0.79 µM); in the assay with Candida albicans [3], 0.12 µg/mL (≈ 0.13 µM); with Cryptococcus neoformans, 0.41 µg/mL (≈ 0.444 µM); with Vero it was 7 µg/mL (≈ 7.58 µM). The compound also came in with an IC50 in the assay with LLC-PK1 of 2.4 µg/mL (≈ 2.6 µM). In addition, the minimum fungicidal concentration (MFC) (usually the lowest tested concentration that kills the fungus rather than only halting it) against Candida albicans [1] was 1.04 µg/mL (≈ 1.13 µM); in the assay on Candida albicans [2] it was 0.83 µg/mL (≈ 0.898 µM); against Cryptococcus neoformans, 1.67 µg/mL (≈ 1.81 µM). Besides, the values for the MIC in the assay on Candida albicans [1], against Candida albicans [2] and in the assay on Candida albicans [3] were 0.63 µg/mL (≈ 0.682 µM), 0.63 µg/mL (≈ 0.682 µM) and 0.52 µg/mL (≈ 0.563 µM), respectively.

Take `COC(/C=C/c1ccccc1)=C1\C(=O)C=C(C)C1=O` [CORUSCANONE A]: the IC50 with Candida albicans [1] came out at 0.8 µg/mL (≈ 3.15 µM); in the assay with Candida albicans [2], 0.68 µg/mL (≈ 2.67 µM); in the assay with Aspergillus fumigatus, 19 µg/mL (≈ 74.7 µM); in the assay on Candida albicans [3], 0.47 µg/mL (≈ 1.85 µM); with Cryptococcus neoformans it was 2.04 µg/mL (≈ 8.02 µM); with Vero, 4.9 µg/mL (≈ 19.3 µM). This compound also registered an IC50 in the assay on LLC-PK1 of 3.4 µg/mL (≈ 13.4 µM). The minimal fungicidal concentration (MFC) in the assay on Candida albicans [1] was 2.08 µg/mL (≈ 8.18 µM); in the assay on Candida albicans [2], 2.08 µg/mL (≈ 8.18 µM); with Aspergillus fumigatus, over 20 µg/mL; with Candida albicans [3] it was 1.25 µg/mL (≈ 4.92 µM); in the assay on Cryptococcus neoformans, 8.33 µg/mL (≈ 32.8 µM). For the same compound, the minimum inhibitory concentration (MIC) (in general, the smallest concentration in the dilution series that meets the test's criterion for growth inhibition) against Candida albicans [1] was 2.08 µg/mL (≈ 8.18 µM); with Candida albicans [2] it was 2.08 µg/mL (≈ 8.18 µM); with Aspergillus fumigatus it was over 20 µg/mL; in the assay with Candida albicans [3] it was 1.25 µg/mL (≈ 4.92 µM); with Cryptococcus neoformans, 8.33 µg/mL (≈ 32.8 µM).

For `OC(Cn1cncn1)(Cn1cncn1)c1ccc(F)cc1F` [FLUCONAZOLE], the IC50 with Candida albicans [1] is 0.22 µg/mL (≈ 0.718 µM); in the assay with Candida albicans [2], 118 µg/mL (≈ 385 µM); in the assay with Aspergillus fumigatus, over 200 µg/mL; in the assay with Candida albicans [3], 0.24 µg/mL (≈ 0.784 µM); with Cryptococcus neoformans it was 5.65 µg/mL (≈ 18.4 µM); with Vero it was over 10 µg/mL. In addition, the IC50 in the assay on LLC-PK1 was over 10 µg/mL. Moreover, the minimal fungicidal concentration (MFC) with Candida albicans [1], against Candida albicans [2], against Aspergillus fumigatus, against Candida albicans [3] and against Cryptococcus neoformans was over 200 µg/mL throughout. The MIC in the assay with Candida albicans [1] was 0.45 µg/mL (≈ 1.47 µM); against Candida albicans [2] it was over 200 µg/mL; against Aspergillus fumigatus, over 200 µg/mL; with Candida albicans [3] it was 0.45 µg/mL (≈ 1.47 µM); with Cryptococcus neoformans, 37 µg/mL (≈ 121 µM).
